By IC50 is commonly meant the concentration that inhibits the measured activity by half. Higher therefore signals weaker potency in that assay. Usually IC90 stands for the concentration needed for an effect of 90%. A low value points to greater potency.

In one assay the test system is CEM-SS. Put plainly: Cytotoxicity on CEM-SS cells. The class given is functional, cell-based. The settings on record: Homo sapiens. In short, it runs like this: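 Visual cytotoxicity: microscopic inspection of stationary uninfected CEM or CEM-SS cells from suspension cultures.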
Molecule `Nc1nc(O)c2ncn(/C=C3\CC3CO)c2n1` (stereo unspecified) showed an IC50 above 100 µM.

`Nc1nc(Cl)c2c(ncn2/C=C2/CC2CO)n1` (stereo unspecified) displayed an IC50 above 100 µM.

The test system of the next assay is CCRF-CEM. Put plainly: Inhibitory concentration against mitochondrial DNA synthesis CEM cells. The class given is functional, cell-based. Particulars: Homo sapiens. In short, it runs like this:
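CEM cells (2 × 10^5/mL) in RPMI 1640 + 10% dialyzed FBS with compound, re-split with fresh drug on days 4 and 6. On day 8, 1 × 10^5 cells lysed with RNase A and proteinase K, slot-blotted, probed with a mitochondrial DNA-specific probe.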
The molecule `Nc1nc(O)c2ncn(/C=C3\CC3CO)c2n1` (stereo unspecified) gave an IC50 above 100 µM.

In turn, `Nc1nc(Cl)c2c(ncn2/C=C2/CC2CO)n1` (stereo unspecified) displayed an IC50 above 50 µM.

A further assay deals with CCRF-CEM. Put plainly: Cytotoxicity was measured on CEM cells infected with Herpes Simplex virus […]. Particulars: Homo sapiens. The class given is functional, cell-based.
The molecule `Nc1nc(O)c2ncn(/C=C3\CC3CO)c2n1` (stereo unspecified) displayed a half-maximal inhibitory concentration (IC50) above 100 µM.

In turn, `Nc1nc(Cl)c2c(ncn2/C=C2/CC2CO)n1` (stereo unspecified) gave an IC50 of 80 µM.

Another assay deals with Daudi. Put plainly: Cytotoxicity on Daudi cells at time of […] in cells not effected by the virus. The class given is functional, cell-based. The settings on record: Homo sapiens.
The molecule `Nc1nc(O)c2ncn(/C=C3\CC3CO)c2n1` (stereo unspecified) came in with an IC50 above 206 µM.

Consider `Nc1nc(Cl)c2c(ncn2/C=C2/CC2CO)n1` (stereo unspecified), for which the half-inhibitory concentration (IC50) was above 199 µM.

The next assay has as its system Daudi. Put plainly: Inhibitory concentration against epstein-barr virus (EBV) infected daudi cells was determined. The class given is functional, cell-based. The settings on record: Homo sapiens. The gist of the method:
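Daudi cells infected with P3HR-1 EBV at 0.1–0.2 moi for 45 min at 37 °C, washed, then incubated 48 h with serially diluted drug in RPMI-1640. Acetone-fixed cells stained with anti-VCA monoclonal antibody and FITC anti-mouse IgG, Evans Blue counterstain; 500 cells counted, VCA-positive fraction used for IC50.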
`Nc1nc(O)c2ncn(/C=C3\CC3CO)c2n1` (stereo unspecified) returned an IC50 above 206 µM.

`Nc1nc(Cl)c2c(ncn2/C=C2/CC2CO)n1` (stereo unspecified) returned an IC50 of 1.2 µM.

The next assay deals with Human alphaherpesvirus 1. Put plainly: Inhibitory concentration against herpes simplex virus type 1 (HSV-1) was determined by enzyme-linked immunosorbent assay (ELISA). The class given is functional, organism-based.
Conditions: not given
In general terms: ELISA stands for enzyme-linked immunosorbent assay.
`Nc1nc(O)c2ncn(/C=C3\CC3CO)c2n1` (stereo unspecified) came in with an IC50 of 100 µM.

For `Nc1nc(Cl)c2c(ncn2/C=C2/CC2CO)n1` (stereo unspecified), the concentration for half-maximal inhibition (IC50) came to 31 µM.

Test system in the next assay: not listed separately
Put plainly: Cytotoxicity on H-1 cells at time of HCMV plaque enumeration in cells not effected by the virus. Particulars: Homo sapiens. The class given is functional, cell-based.
Molecule `Nc1nc(O)c2ncn(/C=C3\CC3CO)c2n1` (stereo unspecified) came in with a concentration for half-maximal inhibition (IC50) above 50 µM.

The molecule `Nc1nc(Cl)c2c(ncn2/C=C2/CC2CO)n1` (stereo unspecified) registered an IC50 above 50 µM.

For the next assay, the system named is HFF. Put plainly: Cytotoxicity on stationary HFF cells at time of HCMV plaque enumeration in cells not effected by the virus. The class given is functional, cell-based. Particulars: Homo sapiens. The gist of the method:
(§1)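 Visual cytotoxicity scored microscopically on stationary HFF or MEF cells not affected by virus, at the time of HCMV or MCMV plaque enumeration.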
For `Nc1nc(O)c2ncn(/C=C3\CC3CO)c2n1` (stereo unspecified), the IC50 is above 100 µM.

On to `Nc1nc(Cl)c2c(ncn2/C=C2/CC2CO)n1` (stereo unspecified), for which the IC50 was above 100 µM.

A further assay deals with HFF. Put plainly: IC50 value was evaluated by measuring the %inhibition of Human Herpes Virus 6(HHV-6) infected […] cells using ELISA assay. The class given is functional, cell-based.
Conditions: not given
In the case of `Nc1nc(O)c2ncn(/C=C3\CC3CO)c2n1` (stereo unspecified), the half-inhibitory concentration (IC50) is above 100 µM.

Take `Nc1nc(Cl)c2c(ncn2/C=C2/CC2CO)n1` (stereo unspecified): the IC50 stood at 50 µM.

A further assay has as its system HFF. Put plainly: IC50 value was evaluated by measuring the %inhibition of Varicella Zoster virus(VZV) infected HFF cells using plaque reduction assay. The class given is functional, cell-based. Particulars: Homo sapiens. The gist of the method: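 HFF cells plated 2 days earlier and infected with VZV (20–30 plaques/well) for 1 h. Six 1:5 drug dilutions in MEM + 2% FBS, no antibody overlay, duplicate wells; extra medium on day 5, 10 days total at 37 °C. Neutral red stain, plaques counted; IC50 from regression.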
In general terms: In a plaque reduction assay, fewer plaques than in the control indicate reduced infectivity or spread.
Molecule `Nc1nc(O)c2ncn(/C=C3\CC3CO)c2n1` (stereo unspecified) showed an IC50 of 263 µM.

`Nc1nc(Cl)c2c(ncn2/C=C2/CC2CO)n1` (stereo unspecified) yielded a half-inhibitory concentration (IC50) above 518 µM.

The next assay has as its system HFF. Put plainly: Inhibitory concentration against herpes simplex virus type 1 (HSV-1) infected HFF cells was determined by cytopathic effect inhibition assay. Particulars: Homo sapiens. The class given is functional, cell-based. In short, it runs like this:
(§2)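 HFF cells (low passage) seeded 24 h before in MEM + 10% FBS; drug in MEM + 2% FBS, serial 1:5 dilutions in triplicate, 1 h pre-incubation, then HSV-1 or HSV-2 at 1000 pfu/well. Incubated 3 days at 37 °C, crystal violet/ethanol/formaldehyde stain, absorbance at 630 nm; IC50 by linear regression of % inhibition vs log concentration.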
On to `Nc1nc(O)c2ncn(/C=C3\CC3CO)c2n1` (stereo unspecified), for which the IC50 is above 413 µM.

`Nc1nc(Cl)c2c(ncn2/C=C2/CC2CO)n1` (stereo unspecified) had an IC50 above 79.5 µM.

The subject of a further assay is HFF. Put plainly: Inhibitory concentration against human cytomegalovirus replication in HFF cells was determined by cytopathic effect inhibition assay.
Conditions: not given
The class given is functional, cell-based. In short, it runs like this:
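HFF cells seeded 24 h before; serial 1:5 drug dilutions in MEM + 2% FBS in triplicate, 1 h, then 2500 pfu/well CMV. Incubated 14 days at 37 °C with 50 μL MEM added on day 7; crystal violet stain, read at 630 nm. IC50 from regression.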
(Cytopathic effects are the visible damage that an infection or toxin causes in cultured cells.)
With `Nc1nc(O)c2ncn(/C=C3\CC3CO)c2n1` (stereo unspecified), the IC50 is above 413 µM.

Consider `Nc1nc(Cl)c2c(ncn2/C=C2/CC2CO)n1` (stereo unspecified), for which half-maximal inhibition (IC50) was put at 5.6 µM. This counts as single-digit micromolar.

For a further assay, the system named is HFF. Put plainly: Inhibitory concentration against human cytomegalovirus replication in HFF cells was determined by plaque reduction assay. The class given is functional, cell-based.
Conditions: not given
In short, it runs like this: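 HFF cells infected with HCMV Towne (~100 pfu/cm2). After adsorption, drug added to duplicate wells at four to eight concentrations; 8–10 days at 37 °C, crystal violet stain, microscopic plaques counted. % plaque reduction vs no-drug control; IC50 by linear regression vs log concentration.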
`Nc1nc(O)c2ncn(/C=C3\CC3CO)c2n1` (stereo unspecified) yielded a 50% inhibitory concentration (IC50) above 100 µM.

As for `Nc1nc(Cl)c2c(ncn2/C=C2/CC2CO)n1` (stereo unspecified), half-maximal inhibition (IC50) was put at 5 µM.

A further assay has as its system HFF. Put plainly: Inhibitory concentration against human cytomegalovirus replication in HFF cells was determined by yield reduction assay. The class given is functional.
Conditions: not given
In short, it runs like this:
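HFF cells (12 500/well) infected with HCMV at moi 0.5–1 and exposed to compound in duplicate at 100 to 0.14 μM for 4 days at 37 °C. After freeze–thaw, supernatants serially diluted onto fresh HFF monolayers and plaques titered; IC90 reported.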
`Nc1nc(Cl)c2c(ncn2/C=C2/CC2CO)n1` (stereo unspecified) registered an IC90 of 0.8 µM.

The next assay relates to HFF. Put plainly: Compound was tested against HFF cells infected with herpes simplex virus type 2 (HSV-2) by cytopathic effect inhibition assay. The class given is functional, cell-based. The settings on record: Homo sapiens. In short, it runs like this: as §2
The molecule `Nc1nc(O)c2ncn(/C=C3\CC3CO)c2n1` (stereo unspecified) gave an IC50 above 413 µM.

The molecule `Nc1nc(Cl)c2c(ncn2/C=C2/CC2CO)n1` (stereo unspecified) returned an IC50 above 79.5 µM.

A further assay has as its system HepG2. Put plainly: Inhibitory concentration against hepatitis B virus infected 2.2.15 cells. The class given is functional, cell-based. The settings on record: Homo sapiens. The gist of the method: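 HBV-producing 2.2.15 cells in MEM + 10% FBS; compounds added on days 6 and 9, 6 days of exposure. Virions in the medium precipitated with PEG/NaCl, DNA extracted, run on 0.8% agarose, Southern blotted with 32P HBV probe, quantified by densitometry.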
Molecule `Nc1nc(O)c2ncn(/C=C3\CC3CO)c2n1` (stereo unspecified) yielded a 50% inhibitory concentration (IC50) above 10 µM.

Regarding `Nc1nc(Cl)c2c(ncn2/C=C2/CC2CO)n1` (stereo unspecified), the IC50 is above 10 µM.

The test system of the next assay is KB. Put plainly: Cytotoxicity was evaluated by measuring the inhibition of KB cell growth. The class given is functional, cell-based. Particulars: Homo sapiens. In short, it runs like this:
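KB cells at 3000–5000/well, overnight at 37 °C, compound added in triplicate at eight concentrations. Growth over 48 h (two population doublings), then ethanol fixation, 0.1% crystal violet stain, eluted dye read at 570 nm; quadruplicate assays. IC50 by linear regression of % inhibition vs log concentration.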
Molecule `Nc1nc(O)c2ncn(/C=C3\CC3CO)c2n1` (stereo unspecified) had an IC50 above 100 µM.

As for `Nc1nc(Cl)c2c(ncn2/C=C2/CC2CO)n1` (stereo unspecified), the IC50 is above 100 µM.

The test system of a further assay is MEF. Put plainly: Inhibitory concentration against murine cytomegalovirus replication in MEF cells was determined by plaque reduction assay. The class given is functional, cell-based. The settings on record: Mus musculus. The gist of the method:
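MEF cells plated 2 days earlier and infected with MCMV (20–30 plaques/well) for 1 h. Six 1:5 drug dilutions in MEM + 2% FBS, duplicate wells, 7 days at 37 °C, 1.5% neutral red stain, plaques counted; IC50 by linear regression vs log concentration.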
Molecule `Nc1nc(Cl)c2c(ncn2/C=C2/CC2CO)n1` (stereo unspecified) yielded an IC50 of 0.3 µM.

The next assay relates to Vero. Put plainly: Compound was tested against vero cells infected with herpes simplex virus type 2 (HSV-2). The class given is functional, cell-based. Particulars: Chlorocebus sabaeus. The gist of the method: (§3)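 Confluent Vero monolayers (RPMI + 5% FBS + 0.1% methylcellulose) infected 1 h with HSV-1 KOS or HSV-2 333 at 20 or 100 pfu/well. Drug overlay in RPMI + 2% dialyzed FBS + 0.1% methylcellulose, 48–72 h at 37 °C, 5% CO2. Crystal violet stain, plaques counted; IC50 by linear regression of % inhibition vs log concentration.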
As to `Nc1nc(O)c2ncn(/C=C3\CC3CO)c2n1` (stereo unspecified), the IC50 was above 100 µM.

`Nc1nc(Cl)c2c(ncn2/C=C2/CC2CO)n1` (stereo unspecified) registered an IC50 of 55 µM. In other words, the double-digit micromolar range.

The test system of a further assay is Vero. Put plainly: Inhibitory concentration against herpes simplex virus type 1 (HSV-1) infected vero cells was determined. The class given is functional, cell-based. The settings on record: Chlorocebus sabaeus. The gist of the method: as §3
In turn, `Nc1nc(O)c2ncn(/C=C3\CC3CO)c2n1` (stereo unspecified) had a half-inhibitory concentration (IC50) above 100 µM.

In turn, `Nc1nc(Cl)c2c(ncn2/C=C2/CC2CO)n1` (stereo unspecified) yielded a half-maximal inhibitory concentration (IC50) of 52 µM.

Test system in the next assay: not listed separately
Put plainly: Inhibitory concentration against epstein-barr virus (EBV) infected H-1 cells was determined. The class given is functional, cell-based. Particulars: Homo sapiens. The gist of the method:
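H-1 cells (high-yield EBV producer from P3HR-1) kept in log growth, seeded at 2 × 10^5/well with drug in RPMI 1640 + 10% dialyzed FBS for 5 days at 37 °C. Lysates treated with RNase A and proteinase K, slot-blotted, probed with 32P EBV EcoRI C fragment; normalized to Alu DNA vs untreated cells by densitometry.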
In turn, `Nc1nc(O)c2ncn(/C=C3\CC3CO)c2n1` (stereo unspecified) registered an IC50 above 50 µM.

Consider `Nc1nc(Cl)c2c(ncn2/C=C2/CC2CO)n1` (stereo unspecified), for which half-maximal inhibition (IC50) required 0.7 µM. This lies in the sub-micromolar range.

Another assay deals with MEF. Put plainly: Cytotoxicity on stationary MEF cells at time of MCMV plaque enumeration in cells not effected by the virus. The class given is functional, cell-based. Particulars: Mus musculus. In short, it runs like this: as §1
For the molecule `Nc1nc(Cl)c2c(ncn2/C=C2/CC2CO)n1` (stereo unspecified), 270 µM corresponded to half-maximal inhibition (IC50).

The record behind these values is ChEMBL document CHEMBL1131504, “(Z)- and (E)-2-((hydroxymethyl)cyclopropylidene)methyladenine and -guanine. New nucleoside analogues with a broad-spectrum antiviral activity” (J Med Chem, 1998).
